Five compounds from article PMC5693771 (Bioorganic & medicinal chemistry letters, 2017) can be followed below.

One series concerns Huh-7 cells. In words: Cytotoxicity in Huh-7 cells. The series is classed as cell-based. The conditions noted are these: all four tested cell lines (Huh-7, PBM, CEM, Vero).
In series [1] the test system is HCV genotype 1b RNA replication. In words: HCV genotype 1b subgenomic replicon assay in Huh-7 cells. The series is classed as cell-based, Hepatitis C virus (HCV). The conditions noted are these: for EC90: Hepatitis C virus, GETYPE1B, Huh-7, read-out: Anti HCV activity EC90. The gist of the method:
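Each assay was run in replicate. Values are the mean and SD of three replicates.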
A general note: In antiviral work, replicon cells carry a viral genome segment that copies itself.

By EC90 is commonly meant the concentration needed for an effect of 90%.

Entries after “also recorded” stand apart in the source; their conditions may differ. Bounds are passed on as bounds.

In the case of `CC(C)OC(=O)[C@H](C)N[P@](=O)(OC[C@H]1O[C@@H](n2ccc(=O)[nH]c2=O)C(Br)(Br)[C@@H]1O)Oc1ccccc1` [Compound 13a], in the series on Huh-7 cells, the “Cellular toxicity (in words)” value is “non-toxic; also recorded: no observed toxicity”. For the compound `CC(C)OC(=O)[C@H](C)N[P@](=O)(OC[C@H]1O[C@@H](n2cnc3c(=O)[nH]c(N)nc32)C(Br)(Br)[C@@H]1O)Oc1ccccc1` [Compound 13d], in series [1], the EC90 was more than 10 µM. On the same count and under the same terms, in the case of `CC(C)OC(=O)[C@H](C)N[P@](=O)(OC[C@H]1O[C@@H](n2cnc3c(N)ncnc32)C(Br)(Br)[C@@H]1O)Oc1ccccc1` [Compound 13c] it was more than 10 µM.

As for `O=c1ccn([C@@H]2O[C@H](CO)[C@@H](O)C2(Br)Br)c(=O)[nH]1` [Compound 10a], the “Concentration up to which no antiviral (anti-HCV) activity was shown” value in series [1] (HCV genotype 1b replicon, Huh-7 cells) was more than 33 µM.

Turning to `Nc1ccn([C@@H]2O[C@H](CO)[C@@H](O)C2(Br)Br)c(=O)n1` [Compound 10b], the EC90 in series [1] was more than 10 µM.
